Laboratory results reported in ChEMBL document CHEMBL1275351, “Novel spirotetracyclic zwitterionic dual H(1)/5-HT(2A) receptor antagonists for the treatment of sleep disorders” (J Med Chem, 2010).

Assays:
Rattus norvegicus [1] = experiment: Hypnotic activity in Sprague-Dawley rat assessed as total sleep time at 3 mg/kg, po administered during active phase; format: functional
Outline: (§1)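 Male Sprague-Dawley rats (275-300 g) carried implanted telemetric EEG/EMG transmitters and were used 3 weeks after surgery. Oral dosing (2 mL/kg) was given 6 h after lights off (CT18) in a randomized crossover versus vehicle. Recording ran for 5 h in 10 s epochs scored by FFT. n = 8, mean ± SEM; one-way ANOVA with Dunnett's test.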

Histamine H1 receptor [2] = target: Histamine H1 receptor (Rattus norvegicus, UniProt P31390); experiment: Displacement of [3H]pyrilamine from histamine H1 receptor in Sprague-Dawley rat cortical membrane by liquid scintillation counting
Histamine H1 receptor (Rattus norvegicus, UniProt P31390), sequence (P31390 whole entry): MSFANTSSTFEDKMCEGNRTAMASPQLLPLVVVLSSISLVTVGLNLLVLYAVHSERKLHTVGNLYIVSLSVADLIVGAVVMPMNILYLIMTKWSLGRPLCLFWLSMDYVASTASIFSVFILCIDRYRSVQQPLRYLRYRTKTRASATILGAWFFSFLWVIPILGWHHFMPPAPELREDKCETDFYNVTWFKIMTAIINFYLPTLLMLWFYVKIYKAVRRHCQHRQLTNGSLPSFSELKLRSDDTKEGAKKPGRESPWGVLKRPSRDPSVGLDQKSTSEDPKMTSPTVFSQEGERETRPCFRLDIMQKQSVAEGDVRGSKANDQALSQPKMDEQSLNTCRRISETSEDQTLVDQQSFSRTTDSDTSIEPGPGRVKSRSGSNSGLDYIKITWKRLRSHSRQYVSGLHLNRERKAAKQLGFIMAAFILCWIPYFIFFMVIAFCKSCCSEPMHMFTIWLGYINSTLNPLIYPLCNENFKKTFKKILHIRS
Outline: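 Cerebral cortex membranes from male Sprague-Dawley rats (200-250 g), 150 μg/well. Incubated with 0.6 nM [3H]pyrilamine in 50 mM HEPES, pH 7.4, for 2 h at room temperature. Filtered on PEI-soaked GF/B and counted by scintillation. Nonspecific binding with 10 μM cetirizine. Ki by Cheng-Prusoff; mean of two experiments in duplicate.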

Cytochrome P450 2D6 = Cytochrome P450 2D6 (Homo sapiens, UniProt P10635); experiment: Inhibition of human CYP2D6 transfected in bactosome expression system by spectrofluorimetry; format: ADME
Cytochrome P450 2D6, sequence (P10635 whole entry): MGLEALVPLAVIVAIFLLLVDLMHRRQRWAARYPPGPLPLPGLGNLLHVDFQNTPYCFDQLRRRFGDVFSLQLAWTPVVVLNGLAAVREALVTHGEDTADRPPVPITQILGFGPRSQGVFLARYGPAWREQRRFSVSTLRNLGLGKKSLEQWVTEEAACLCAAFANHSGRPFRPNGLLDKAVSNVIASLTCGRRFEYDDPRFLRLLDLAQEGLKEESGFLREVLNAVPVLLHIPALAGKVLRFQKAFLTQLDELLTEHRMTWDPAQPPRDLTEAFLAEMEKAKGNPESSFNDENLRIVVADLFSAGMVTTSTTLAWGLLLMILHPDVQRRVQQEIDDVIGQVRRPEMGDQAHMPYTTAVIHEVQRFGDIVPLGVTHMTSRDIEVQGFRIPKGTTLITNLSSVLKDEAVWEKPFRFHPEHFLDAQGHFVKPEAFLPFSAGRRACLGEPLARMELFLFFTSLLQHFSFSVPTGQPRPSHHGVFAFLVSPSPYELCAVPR
Outline: (§2)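 Recombinant human CYP Bactosomes (0.1 mg/mL) in 50 mM phosphate buffer, pH 7.4. Compound at 0.1-10 μM was preincubated with fluorogenic substrate for 10 min at 37 °C, and the reaction was started with an NADPH regenerating system. Metabolite fluorescence was followed for 10 min. Substrates: 1A2 ethoxyresorufin 0.5 μM; 2C9 FCA 50 μM; 2C19 BMC 10 μM; 2D6 MMC 10 μM; 3A4 DEF 1 μM or 7-BQ 25 μM. Run in triplicate.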

Rattus norvegicus [3] = experiment: Hypnotic activity in Sprague-Dawley rat assessed as non-rapid eye movement sleep at 10 mg/kg, po administered during active phase; format: functional; outline: as §1
Cytochrome P450 2C19 = Cytochrome P450 2C19 (Homo sapiens, UniProt P33261); experiment: Inhibition of human CYP2C19 transfected in bactosome expression system by spectrofluorimetry; format: ADME; outline: as §2
Cytochrome P450 2C19, sequence (P33261 whole entry): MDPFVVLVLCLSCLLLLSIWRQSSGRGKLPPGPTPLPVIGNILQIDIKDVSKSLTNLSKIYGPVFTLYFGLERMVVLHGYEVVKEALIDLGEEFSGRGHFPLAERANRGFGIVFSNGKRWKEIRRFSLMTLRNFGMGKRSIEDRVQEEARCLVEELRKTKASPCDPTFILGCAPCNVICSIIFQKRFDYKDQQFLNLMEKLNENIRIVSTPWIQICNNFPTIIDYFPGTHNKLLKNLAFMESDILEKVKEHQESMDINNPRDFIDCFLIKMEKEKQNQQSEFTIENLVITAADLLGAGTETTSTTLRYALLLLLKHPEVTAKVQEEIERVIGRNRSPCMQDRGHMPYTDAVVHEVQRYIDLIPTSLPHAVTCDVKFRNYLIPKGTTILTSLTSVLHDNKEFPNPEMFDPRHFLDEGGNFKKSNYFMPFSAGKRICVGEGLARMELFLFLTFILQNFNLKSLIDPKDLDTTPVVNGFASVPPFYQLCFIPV

Rattus norvegicus [4] = experiment: Hypnotic activity in Sprague-Dawley rat assessed as rapid eye movement sleep at 1 mg/kg, po administered during active phase; format: functional; outline: as §1
Histamine H1 receptor [5] = target: Histamine H1 receptor (Homo sapiens, UniProt P35367); experiment: Antagonist activity against human histamine H1 receptor expressed in CHO cells by FLIPR assay; format: functional, cell-based
Histamine H1 receptor (Homo sapiens, UniProt P35367), sequence (P35367 whole entry): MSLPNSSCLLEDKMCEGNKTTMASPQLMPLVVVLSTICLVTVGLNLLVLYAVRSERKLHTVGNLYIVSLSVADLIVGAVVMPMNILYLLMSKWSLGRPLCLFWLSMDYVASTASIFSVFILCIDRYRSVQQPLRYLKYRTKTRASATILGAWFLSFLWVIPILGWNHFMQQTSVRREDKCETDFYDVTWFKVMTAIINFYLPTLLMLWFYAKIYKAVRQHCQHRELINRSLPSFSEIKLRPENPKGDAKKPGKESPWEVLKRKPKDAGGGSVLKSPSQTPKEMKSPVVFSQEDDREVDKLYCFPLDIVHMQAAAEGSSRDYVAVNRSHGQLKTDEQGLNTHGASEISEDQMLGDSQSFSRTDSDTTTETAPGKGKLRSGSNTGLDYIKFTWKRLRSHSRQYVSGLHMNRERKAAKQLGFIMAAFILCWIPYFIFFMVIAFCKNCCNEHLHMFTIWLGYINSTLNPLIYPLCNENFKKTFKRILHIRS

Rattus norvegicus [6] = experiment: Hypnotic activity in Sprague-Dawley rat assessed as rapid eye movement sleep at 10 mg/kg, po administered during active phase; format: functional; outline: as §1
[7] = target: 5-hydroxytryptamine receptor 2A (Homo sapiens, UniProt P28223); experiment: Antagonist activity at human 5HT2A receptor expressed in HEK cells assessed as inhibition of intracellular calcium accumulation by aequorin assay; format: functional, cell-based, HEK293
5-hydroxytryptamine receptor 2A, sequence (P28223 whole entry): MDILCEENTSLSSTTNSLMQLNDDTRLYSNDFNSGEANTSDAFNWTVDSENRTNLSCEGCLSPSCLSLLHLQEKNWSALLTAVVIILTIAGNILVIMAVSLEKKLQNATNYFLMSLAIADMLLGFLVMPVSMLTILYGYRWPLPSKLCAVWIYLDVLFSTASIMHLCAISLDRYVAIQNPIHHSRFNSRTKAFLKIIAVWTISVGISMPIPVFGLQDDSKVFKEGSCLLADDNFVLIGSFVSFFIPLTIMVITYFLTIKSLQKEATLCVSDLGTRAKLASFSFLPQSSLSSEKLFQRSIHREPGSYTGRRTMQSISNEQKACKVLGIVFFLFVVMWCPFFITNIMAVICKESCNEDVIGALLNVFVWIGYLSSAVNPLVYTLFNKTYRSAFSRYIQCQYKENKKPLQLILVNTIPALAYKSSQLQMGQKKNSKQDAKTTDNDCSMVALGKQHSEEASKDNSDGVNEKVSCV

[8] = target: Voltage-gated inwardly rectifying potassium channel KCNH2 (Homo sapiens, UniProt Q12809); experiment: Displacement of [3H]dofetilide from human ERG by scintillation proximity assay
Voltage-gated inwardly rectifying potassium channel KCNH2, sequence (Q12809 whole entry): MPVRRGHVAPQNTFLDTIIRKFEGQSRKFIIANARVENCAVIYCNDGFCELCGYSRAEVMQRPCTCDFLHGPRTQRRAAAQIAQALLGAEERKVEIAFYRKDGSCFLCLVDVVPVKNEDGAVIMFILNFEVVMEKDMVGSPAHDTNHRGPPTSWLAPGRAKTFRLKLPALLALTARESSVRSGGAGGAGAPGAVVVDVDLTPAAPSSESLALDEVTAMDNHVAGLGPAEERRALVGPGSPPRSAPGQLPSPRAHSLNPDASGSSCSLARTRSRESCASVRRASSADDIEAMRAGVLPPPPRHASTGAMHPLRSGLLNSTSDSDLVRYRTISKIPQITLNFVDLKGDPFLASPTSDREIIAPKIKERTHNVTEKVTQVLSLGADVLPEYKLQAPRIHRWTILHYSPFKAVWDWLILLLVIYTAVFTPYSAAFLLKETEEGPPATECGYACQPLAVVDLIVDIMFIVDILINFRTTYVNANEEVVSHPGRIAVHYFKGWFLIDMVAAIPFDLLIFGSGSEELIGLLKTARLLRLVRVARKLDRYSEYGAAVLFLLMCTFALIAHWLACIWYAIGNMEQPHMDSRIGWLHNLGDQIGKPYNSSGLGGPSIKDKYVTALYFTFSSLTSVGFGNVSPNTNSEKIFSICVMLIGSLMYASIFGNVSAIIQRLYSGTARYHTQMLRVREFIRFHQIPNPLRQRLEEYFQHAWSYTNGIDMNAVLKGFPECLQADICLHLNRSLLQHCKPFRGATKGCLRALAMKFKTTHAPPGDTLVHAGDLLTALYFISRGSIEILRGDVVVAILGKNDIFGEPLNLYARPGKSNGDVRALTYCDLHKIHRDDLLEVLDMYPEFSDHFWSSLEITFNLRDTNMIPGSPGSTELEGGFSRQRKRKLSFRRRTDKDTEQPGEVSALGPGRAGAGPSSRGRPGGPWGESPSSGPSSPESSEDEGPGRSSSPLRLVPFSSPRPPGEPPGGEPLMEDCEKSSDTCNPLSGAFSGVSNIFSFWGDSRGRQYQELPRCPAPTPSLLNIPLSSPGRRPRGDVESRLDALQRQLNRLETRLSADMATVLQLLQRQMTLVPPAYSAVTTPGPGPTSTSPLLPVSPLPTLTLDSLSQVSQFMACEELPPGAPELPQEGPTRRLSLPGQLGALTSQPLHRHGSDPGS

Rattus norvegicus [9] = experiment: Hypnotic activity in Sprague-Dawley rat assessed as non-rapid eye movement latency period at 1 mg/kg, po administered during active phase; format: functional; outline: as §1
Rattus norvegicus [10] = experiment: Hypnotic activity in Sprague-Dawley rat assessed as non-rapid eye movement latency period at 10 mg/kg, po administered during active phase; format: functional; outline: as §1
Rattus norvegicus [11] = experiment: Hypnotic activity in Sprague-Dawley rat assessed as rapid eye movement latency period at 1 mg/kg, po administered during active phase; format: functional; outline: as §1
Rattus norvegicus [12] = experiment: Hypnotic activity in Sprague-Dawley rat assessed as rapid eye movement latency period at 10 mg/kg, po administered during active phase; format: functional; outline: as §1
Cytochrome P450 2C9 = Cytochrome P450 2C9 (Homo sapiens, UniProt P11712); experiment: Inhibition of human CYP2C9 transfected in bactosome expression system by spectrofluorimetry; format: ADME; outline: as §2
Cytochrome P450 2C9, sequence (P11712 whole entry): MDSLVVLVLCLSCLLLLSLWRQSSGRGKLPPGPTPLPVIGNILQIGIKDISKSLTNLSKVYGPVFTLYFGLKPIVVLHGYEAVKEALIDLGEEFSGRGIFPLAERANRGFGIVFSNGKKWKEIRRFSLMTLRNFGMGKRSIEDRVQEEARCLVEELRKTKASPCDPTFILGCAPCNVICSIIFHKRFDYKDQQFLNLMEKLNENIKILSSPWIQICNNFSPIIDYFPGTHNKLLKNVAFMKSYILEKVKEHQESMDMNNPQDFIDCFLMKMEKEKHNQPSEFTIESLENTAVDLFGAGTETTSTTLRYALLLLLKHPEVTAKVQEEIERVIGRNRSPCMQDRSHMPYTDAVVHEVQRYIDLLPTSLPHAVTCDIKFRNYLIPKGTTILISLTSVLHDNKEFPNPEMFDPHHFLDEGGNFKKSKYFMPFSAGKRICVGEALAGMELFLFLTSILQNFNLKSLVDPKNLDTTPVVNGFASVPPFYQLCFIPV

[13] = target: T1, 5-hydroxytryptamine receptor 2C (Homo sapiens, UniProt P28335); experiment: Antagonist activity at human 5HT2C receptor expressed in human SH-SY5Y cells by FLIPR assay; format: functional, cell-based
T1 sequence (P28335 whole entry): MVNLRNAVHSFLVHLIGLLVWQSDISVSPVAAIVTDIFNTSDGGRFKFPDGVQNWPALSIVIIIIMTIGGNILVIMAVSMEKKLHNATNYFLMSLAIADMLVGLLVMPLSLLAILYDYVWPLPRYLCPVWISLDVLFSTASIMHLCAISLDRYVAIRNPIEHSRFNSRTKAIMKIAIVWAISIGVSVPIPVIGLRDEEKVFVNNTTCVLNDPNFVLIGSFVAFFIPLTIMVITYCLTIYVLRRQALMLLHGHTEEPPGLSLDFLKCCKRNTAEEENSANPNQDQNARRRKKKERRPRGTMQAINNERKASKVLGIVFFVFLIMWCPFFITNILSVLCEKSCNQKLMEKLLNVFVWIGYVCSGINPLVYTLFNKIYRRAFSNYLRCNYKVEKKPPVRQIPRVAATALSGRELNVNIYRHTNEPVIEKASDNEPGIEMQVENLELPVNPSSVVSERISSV

Rattus norvegicus [14] = experiment: Hypnotic activity in Sprague-Dawley rat assessed as total sleep time at 1 mg/kg, po administered during active phase; format: functional; outline: as §1
Rattus norvegicus [15] = experiment: Hypnotic activity in Sprague-Dawley rat assessed as non-rapid eye movement latency period at 3 mg/kg, po administered during active phase; format: functional; outline: as §1
Rattus norvegicus [16] = experiment: Hypnotic activity in Sprague-Dawley rat assessed as rapid eye movement latency period at 3 mg/kg, po administered during active phase; format: functional; outline: as §1
Rattus norvegicus [17] = experiment: Hypnotic activity in Sprague-Dawley rat assessed as non-rapid eye movement sleep at 3 mg/kg, po administered during active phase; format: functional; outline: as §1
Rattus norvegicus [18] = experiment: Hypnotic activity in Sprague-Dawley rat assessed as total sleep time at 10 mg/kg, po administered during active phase; format: functional; outline: as §1
Cytochrome P450 1A2 = target: T2, Cytochrome P450 1A2 (Homo sapiens, UniProt P05177); experiment: Inhibition of human CYP1A2 transfected in bactosome expression system by spectrofluorimetry; format: ADME; outline: as §2
T2 sequence (P05177 whole entry): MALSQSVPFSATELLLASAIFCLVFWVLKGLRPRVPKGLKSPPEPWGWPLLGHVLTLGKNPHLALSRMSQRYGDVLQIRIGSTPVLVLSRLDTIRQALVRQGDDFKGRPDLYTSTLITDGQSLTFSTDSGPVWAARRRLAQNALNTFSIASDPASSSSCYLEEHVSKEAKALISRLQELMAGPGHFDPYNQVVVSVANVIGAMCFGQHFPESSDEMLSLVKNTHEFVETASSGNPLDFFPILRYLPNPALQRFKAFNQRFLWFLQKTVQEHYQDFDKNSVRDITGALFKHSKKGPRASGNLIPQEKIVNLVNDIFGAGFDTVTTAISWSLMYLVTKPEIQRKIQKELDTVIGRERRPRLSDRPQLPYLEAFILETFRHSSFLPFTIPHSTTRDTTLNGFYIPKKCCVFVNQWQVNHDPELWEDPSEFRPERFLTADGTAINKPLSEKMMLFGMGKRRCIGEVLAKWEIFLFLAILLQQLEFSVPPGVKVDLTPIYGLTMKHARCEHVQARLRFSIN

Cytochrome P450 3A4 = Cytochrome P450 3A4 (Homo sapiens, UniProt P08684); experiment: Inhibition of human CYP3A4 transfected in bactosome expression system by spectrofluorimetry; format: ADME; outline: as §2
Cytochrome P450 3A4, sequence (P08684 whole entry): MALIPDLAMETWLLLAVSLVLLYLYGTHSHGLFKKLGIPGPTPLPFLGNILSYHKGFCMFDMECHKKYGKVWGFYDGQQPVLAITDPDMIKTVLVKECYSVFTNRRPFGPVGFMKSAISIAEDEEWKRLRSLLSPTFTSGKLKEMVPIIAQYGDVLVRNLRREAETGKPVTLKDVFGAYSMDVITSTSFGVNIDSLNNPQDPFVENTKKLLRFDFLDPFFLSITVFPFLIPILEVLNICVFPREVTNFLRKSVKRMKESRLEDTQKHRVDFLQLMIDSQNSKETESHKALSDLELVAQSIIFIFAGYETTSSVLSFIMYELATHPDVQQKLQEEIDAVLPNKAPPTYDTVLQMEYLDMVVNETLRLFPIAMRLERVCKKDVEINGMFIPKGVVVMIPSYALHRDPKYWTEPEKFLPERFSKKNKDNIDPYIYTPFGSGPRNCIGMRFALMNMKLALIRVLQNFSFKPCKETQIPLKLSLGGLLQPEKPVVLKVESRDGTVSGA

[19] = Fraction unbound in rat brain; format: ADME, tissue-based
[20] = Fraction unbound in rat blood; format: ADME, tissue-based

Ki (Histamine H1 receptor [2])	IC50 (Cytochrome P450 2D6)	IC50 (Cytochrome P450 2C19)	Ki (Histamine H1 receptor [5])	Ki [7]	IC50 (Cytochrome P450 2C9)	Ki [13]	SMILES	Time (Rattus norvegicus [1])	Time (Rattus norvegicus [3])	Time (Rattus norvegicus [4])	Time (Rattus norvegicus [6])	IC50 [8]	Time (Rattus norvegicus [9])	Time (Rattus norvegicus [10])	Time (Rattus norvegicus [11])	Time (Rattus norvegicus [12])	Time (Rattus norvegicus [14])	Time (Rattus norvegicus [15])	Time (Rattus norvegicus [16])	Time (Rattus norvegicus [17])	also measured
0.00562 µM	> 10 µM	> 10 µM	0.00631 µM	0.0158 µM	> 10 µM	0.00631 µM	O=C(O)C1CN(C2CC[C@]3(Cc4ccccc4Cc4ccccc43)C2)C1 (stereo not given in full)	134.7 min	130.5 min	10.7 min	14.6 min	> 50.1 µM	58.1 min	33.5 min	77.8 min	64.5 min	98.1 min	51.6 min	81.6 min	118.6 min	Time (Rattus norvegicus [18]): 145.2 min; IC50 (Cytochrome P450 1A2): > 10 µM; IC50 (Cytochrome P450 3A4): > 10 µM; fraction unbound [19]: 0.032; fraction unbound [20]: 0.12
0.00468 µM	> 10 µM	> 10 µM	0.0501 µM	0.0794 µM	> 10 µM	0.0631 µM	O=C(O)C1CCN(C2CC[C@]3(Cc4ccccc4Cc4ccccc43)C2)CC1 (stereo not given in full)	105.2 min	104 min	9.7 min	12.6 min	> 63.1 µM	69.8 min	34.6 min	83.6 min	83.8 min	94.4 min	51.4 min	77.9 min	94.2 min	Time (Rattus norvegicus [18]): 105.2 min; IC50 (Cytochrome P450 1A2): > 10 µM; IC50 (Cytochrome P450 3A4): > 10 µM; fraction unbound [19]: 0.031; fraction unbound [20]: 0.182
0.0141 µM	> 10 µM	> 10 µM	0.0501 µM	0.0316 µM	> 10 µM	0.0316 µM	O=C(O)C1CN(C2CCC3(Cc4ccccc4Oc4ccccc43)C2)C1 (stereo not given)	138.3 min	139.5 min	13.3 min	16.2 min	> 50.1 µM	37.8 min	31.5 min	67 min	63.4 min	120.7 min	37.9 min	77.7 min	123.2 min	Time (Rattus norvegicus [18]): 155.7 min; IC50 (Cytochrome P450 1A2): > 10 µM; IC50 (Cytochrome P450 3A4): > 10 µM; fraction unbound [19]: 0.04; fraction unbound [20]: 0.171
